Residues, ends and D or L forms follow the SMILES beside them.
Legend:
[1] = organism: Mus musculus; assay: Reduction of hexobarbital induced sleeping time in mice.; type: functional
[2] = test system: Rattus norvegicus; assay: Ability of 80 mg/kg to inhibit the cataleptic effect of haloperidol in rat; type: functional
[3] = organism: Rattus norvegicus; assay: Dose that inhibited cataleptic effect of haloperidol in rat by 50%; type: functional
[4] = organism: Rattus norvegicus; assay: Thyrotropin releasing activity (TSH) was evaluated by measuring the TSH response to the compound by radioimmunoassay in two doses in the rat; type: functional
How it was run: (§1)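 Rat two-point assay at 1 and 10 μg. TSH response is measured by radioimmunoassay. Compounds are dissolved in physiological saline (5 mL/kg), and controls receive the same volume of saline. n = 10 animals per treatment. Significance is given as p < 0.01 and p < 0.001.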

[5] = organism: Rattus norvegicus; assay: Thyrotropin releasing activity (TSH) was evaluated by measuring the TSH response to the compound by radioimmunoassay in two doses in the rat; np denotes Slightly significant but not parallel TSH response to the lower and upper dose s used; type: functional, organism-based; how it was run: as §1
[6] = test system: Rattus norvegicus; assay: Ability of 80 mg/kg to inhibit the cataleptic effect of haloperidol in rat; Potentiating effect; type: functional, organism-based; design: dose 80 mg/kg; conditions: at 80 mg/kg
[7] = organism: Rattus norvegicus; assay: Doses that inhibited cataleptic effect of haloperidol in rat by 50%; type: functional

SMILES | Sleeping time [1] | inhibition in vivo at 80 mg/kg [2] | ED50 [3] | Activity [4] | Activity [5] | inhibition [6] | ED50 [7]
CC(C)C[C@H](NC(=O)[C@@H]1CCC(=O)O1)C(=O)N1CCC[C@H]1C(N)=O | 36.8 min | 40% | – | – | – | – | –
CCC[C@H](NC(=O)[C@@H]1CCCC(=O)N1)C(=O)N1CCC[C@H]1C(N)=O | 19.7 min | – | 10.6 mg/kg | 0% | – | – | –
CC(C)C[C@H](NC(=O)[C@@H]1CNC(=O)N1)C(=O)N1CCC[C@H]1C(N)=O | 25.8 min | 40% | – | 0% | – | – | –
CCC[C@H](NC(=O)[C@@H]1CCCC(=O)N1)C(=O)N1CSC[C@H]1C(N)=O | 23.6 min | – | 60.3 mg/kg | – | – | – | –
CCC[C@H](NC(=O)[C@@H]1CCC(=O)N1)C(=O)N[C@H](CCSC)C(N)=O | 46.1 min | 20% | – | 0% | – | – | –
CCC[C@H](NC(=O)[C@@H]1CCCC(=O)N1)C(=O)N1CSC[C@@H]1C(N)=O | – | – | – | – | Slightly significant but not parallel | – | –
CC(=O)N1CCC[C@H]1C(=O)N[C@@H](CC(C)C)C(=O)N1CCC[C@H]1C(N)=O (Ac-Pro-Leu-Pro-NH2) | 37.6 min | 0% | – | – | – | – | –
CC(C)C[C@H](NC(=O)[C@@H]1CCCN1)C(=O)N1CCC[C@H]1C(N)=O (H-Pro-Leu-Pro-NH2) | 65.6 min | 0% | – | – | Slightly significant but not parallel | – | –
CC(C)C[C@H](NC(=O)[C@@H]1CCC(=O)N1)C(=O)NCC(N)=O (HELM PEPTIDE1{[Glp].L.G.[am]}$$$$V2.0) | 35.8 min | 0% | – | – | – | – | –
CC(C)C[C@H](NC(=O)[C@@H]1CCC(=O)N1)C(=O)N1CCCC[C@H]1C(=O)O (HELM PEPTIDE1{[Glp].L.[O=C(O)[C@@H]1CCCCN1[*:1]]}$$$$V2.0) | 33.3 min | 20% | – | – | Slightly significant but not parallel | – | –
CC(C)C[C@H](NC(=O)[C@@H]1CCC(=O)N1)C(=O)N1CCCC[C@H]1C(N)=O (HELM PEPTIDE1{[Glp].L.[O=C([C@@H]1CCCCN1[*:1])[*:2]].[am]}$$$$V2.0) | 16.6 min | – | 38.5 mg/kg | 7.2% | – | – | –
CC(C)C[C@H](NC(=O)[C@@H]1CCC(=O)N1)C(=O)N1CSC[C@H]1C(N)=O (HELM PEPTIDE1{[Glp].L.[O=C([C@@H]1CSCN1[*:1])[*:2]].[am]}$$$$V2.0) | 17.2 min | – | 31.4 mg/kg | 0% | – | – | –
CCC[C@H](NC(=O)[C@@H]1CCC(=O)N1)C(=O)N[C@H](C(N)=O)[C@@H](C)CC (HELM PEPTIDE1{[Glp].[Nva].I.[am]}$$$$V2.0) | 47.7 min | – | – | 0% | – | Potentiating effect | –
CCC[C@H](NC(=O)[C@@H]1CCC(=O)N1)C(=O)N[C@@H](CC(C)C)C(N)=O (HELM PEPTIDE1{[Glp].[Nva].L.[am]}$$$$V2.0) | 43 min | 20% | – | 0% | – | – | –
CCC[C@H](NC(=O)[C@@H]1CCC(=O)N1)C(=O)N1CSC[C@H]1C(N)=O (HELM PEPTIDE1{[Glp].[Nva].[O=C([C@@H]1CSCN1[*:1])[*:2]].[am]}$$$$V2.0) | 26.4 min | – | 56 mg/kg | 0% | – | – | –
CC(C)C[C@H](NC(=O)[C@@H]1CSCN1)C(=O)N1CCC[C@H]1C(N)=O (HELM PEPTIDE1{[O=C([C@@H]1CSCN1)[*:2]].L.P.[am]}$$$$V2.0) | 35 min | 0% | – | 0% | – | – | –
CC(C)C[C@H](NC(=O)[C@@H]1CCCC(=O)N1)C(=O)N1CCC[C@H]1C(N)=O [POSATIRELIN] | 16.4 min | – | – | 2.7% | – | – | 23.5 mg/kg
NC(=O)[C@@H]1CCCN1C(=O)[C@H](Cc1c[nH]cn1)NC(=O)[C@@H]1CCC(=O)N1 [PROTIRELIN] | 24.8 min | 40% | – | 100% | – | – | –
